# Source: PubChem BioAssay
# Hits are enriched below; roughly 0.99% of the tested compounds scored in any of these assays.
# DDE Tn7 FP inh = disrupts Tn7 cyclic peptide binding to fibrin D-Dimer-E complex | FP displacement of FITC-Tn7 peptide from fibrin DD(E); 0% = median of compound wells per plate | inhibition, % at 8.3 µM | P02675 | 370,000 compounds, 0.13% hits | AID 720508;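 active means inhibition above the mean of compounds falling within the control limits plus 3 SD of them, cut at about 14% in these data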
# Target sequence (P02675 whole entry, looked up): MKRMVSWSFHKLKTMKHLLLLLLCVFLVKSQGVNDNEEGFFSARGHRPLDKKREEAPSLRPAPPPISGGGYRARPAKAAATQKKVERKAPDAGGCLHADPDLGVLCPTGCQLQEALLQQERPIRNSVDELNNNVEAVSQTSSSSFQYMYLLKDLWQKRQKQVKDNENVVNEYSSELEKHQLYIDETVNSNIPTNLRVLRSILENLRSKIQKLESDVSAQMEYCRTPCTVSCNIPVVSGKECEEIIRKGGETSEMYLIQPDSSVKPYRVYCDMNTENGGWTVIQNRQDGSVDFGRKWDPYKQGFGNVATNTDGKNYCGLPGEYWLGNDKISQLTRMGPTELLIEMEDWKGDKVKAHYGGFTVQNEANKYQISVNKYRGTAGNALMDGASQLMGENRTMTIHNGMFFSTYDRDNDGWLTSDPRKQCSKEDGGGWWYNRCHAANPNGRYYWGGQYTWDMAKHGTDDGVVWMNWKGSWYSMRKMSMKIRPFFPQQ
#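 Test system – human fibrin DD(E) · Times – 10 min preincubation, 3 h with tracer, room temperature · Detection – fluorescence polarization of the labelled Tn7 tracer · Measure – percent inhibition normalized to high-control wells · Benchmarks – high control wells with 10 µM unlabelled Aha-Tn7 peptide (full inhibition) · Repeats – singlicate testing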
# DDE Tn6 FP inh = inhibitors of Tn6 peptide binding to human fibrin DD(E); P02675; Fibrin DD(E) TRITC-Tn6 fluorescence polarization displacement; inhibition, % at 8.3 µM; 370,000 compounds, 0.21% hits;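 active means inhibition above a per-campaign cutoff: mean of compounds within control limits plus 3 SD, cut at about 15% in these data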
# ABCB1 inh = inhibitors of human ABCB1 transporter, ABCG2 counter-screen; 190,000 compounds, 0.067% hits; CCRF-Adr cells, JC-1 efflux, flow cytometry; P08183; inhibition, % at 6.6 µM; in the data active means inhibition above about 40%;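 further: higher value means more JC-1 retained so stronger ABCB1 efflux block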
# GRK2 inh = inhibitors of human GRK2 displacing RNA aptamer | P25098 | bead flow cytometry, FAM-aptamer displacement from GRK2 | inhibition of aptamer binding, % at 10 µM | 330,000 compounds, 0.59% hits | AID 488847;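 active means inhibition of aptamer binding above 40%, roughly 3 SD of noise, on plates passing a quality check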;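 further: median bead fluorescence of bound FAM aptamer so fluorescent compounds give negative values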
# ABCG2 inh = human ABCG2 inhibition, ABCB1 as counter-screen | Q9UNQ0 | IgMXP3 cells, JC-1 efflux, flow cytometry | inhibition, % at 6.6 µM | 190,000 compounds, 0.1% hits | AID 1325;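 active means inhibition above 80%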
#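 Test system: IgMXP3 cells (ABCG2) mixed with DDAO far-red-labelled CCRF-Adr cells (ABCB1). Reagent: JC-1 transporter substrate. Compound dosing: single test compound dose, 6.6 µM final. Times: 10 min compound exposure, 25 °C. Detection: flow cytometry of retained JC-1 fluorescence. Read-out basis: efflux inhibition in percent versus controls. Controls: nicardipine and DMSO wells.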
# Insulin prom up = MIN6 insulin promoter up-regulation; MIN6 insulin promoter-GFP reporter, high-content imaging; hits give high values; z-score at 5 µM; 190,000 compounds, 0.3% hits;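 active means z-score above 3 at 5 µM with at least 500 cells counted in the well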
# GRK2 inh confirm = human GRK2 inhibition confirmation, cherry pick 1; shares compounds with GRK2 inh; bead-bound GRK2, FAM-aptamer displacement, flow cytometry; aptamer displacement, % at 10 µM; 2,000 compounds, 4% hits;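 active means aptamer displacement above 40%, near three times the noise of non-fluorescent compounds, on plates passing quality checks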;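 further: negative values mostly reflect intrinsic compound fluorescence rather than true enhancement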
# Aptamer quench SP = quenches fluorescent RNA aptamer, GRK2 hit artifact. Carboxyfluorescein RNA aptamer on beads, flow cytometry quenching; hits give low values. 2,000 tested, under 10 active. shares compounds with GRK2 inh. fluorescence response (% of DMSO), % at 10 µM;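 active means compounds that quench the bead-bound fluorescent RNA probe, cutting fluorescence to under half of the solvent control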;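 further: counterscreen run without GRK2 so only probe quenching by compound is measured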
# GRK2 confirm 2 = confirmation of human GRK2 inhibitors binding RNA aptamer site; shares compounds with GRK2 inh; bead-bound GRK2, FAM-aptamer displacement, flow cytometry; inhibition of aptamer binding, % at 10 µM; 360 tested, under 10 active; AID 504782;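 active means inhibition of aptamer binding above 40%, about triple the noise seen with nonglowing compounds, on plates passing quality control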;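 further: negative values mostly come from compounds that fluoresce themselves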
# FAM quench CP2 = counter-screen for GRK2 binding hits: quenchers of fluorescent RNA aptamer; shares compounds with GRK2 inh; carboxyfluorescein RNA aptamer beads, flow cytometry quenching; hits give low values; fluorescence response vs DMSO, % at 10 µM; 360 tested, under 10 active;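 active means response vs DMSO under 50%, meaning signal dropped by over half, treated as fluorescence quencher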;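 further: labelled aptamer on streptavidin beads without GRK2 as a quench counter-screen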
# Hits are given with their value; i = inactive; nt = no result given.
SMILES,DDE Tn7 FP inh,DDE Tn6 FP inh,ABCB1 inh,GRK2 inh,ABCG2 inh,Insulin prom up,GRK2 inh confirm,Aptamer quench SP,others
Cc1ccc(C(=O)CSc2nc3ccccc3c(=O)[nH]2)cc1C,i,i,i,61,i,i,i,i,
CN(C)S(=O)(=O)N1CCC(Oc2ccc(C(=O)N3C[C@H]4CC[C@H]3C4)cc2)CC1,i,i,nt,i,nt,nt,nt,nt,
CCC(C)Nc1nc2c(c(=O)[nH]c(=O)n2C)n1CCCc1ccccc1 (centres undefined),i,i,nt,i,nt,nt,nt,nt,
CCC(C)N(C(=O)CN1C(=O)C2CCCCN2C(=O)c2ccccc21)C(C)CC (centres undefined),i,i,nt,nt,nt,nt,nt,nt,
N#Cc1cccc(C(=O)OCC(=O)N2CCCc3ccccc32)c1,i,i,nt,i,nt,nt,nt,nt,
O=C(O)CC/C(=N/NC(=O)CNC(=O)c1ccc2c(c1)OCCO2)c1ccccc1,i,i,nt,i,nt,nt,i,i,
Cc1cc(C)n(-c2nc(NCCCO)c3c4c(sc3n2)CCCC4)n1,i,i,i,i,i,i,i,i,
Cc1ccccc1-c1cc(C(=O)NCc2cccs2)nn1CC1CC(c2cccc([N+](=O)[O-])c2)=NO1 (centres undefined),i,i,nt,i,nt,nt,i,i,
C[C@H](O)[C@@H]1CN2CCc3ccc(-c4ccc5c(c4)OCO5)cc3[C@@H]2C[C@@H]1N(C)C(=O)Nc1ccccc1,i,i,nt,nt,nt,nt,nt,nt,
COC(=O)[C@]12C[C@H](CC(=O)NCc3ccccc3)C(=O)N(Cc3ccco3)C1=C[C@H](COCc1ccccc1)O[C@@H]2C,i,i,nt,nt,nt,nt,nt,nt,
CC(=O)Nc1nnc(CCS(=O)(=O)c2ccc(Cl)cc2)s1,i,i,i,nt,i,i,nt,nt,
Cc1ccc(NC(=O)CCS(=O)(=O)c2ccccc2)c(C)c1,i,i,nt,nt,nt,nt,nt,nt,
COc1ccc(C(=O)NC(Cn2ccnc2)C(C)(C)C)cc1OC1CCN(C(C)C)CC1 (centres undefined),i,i,nt,80.0,nt,nt,nt,nt,GRK2 confirm 2=i;FAM quench CP2=i
CCc1c(C(=O)OCc2ccccc2)[nH]c(C)c1C,i,i,nt,93,nt,i,i,i,
CCCCNC(=O)C1(C)CCN1C(=O)c1ccc2c(c1)C(C)(C)CCC2(C)C (centres undefined),i,i,nt,nt,nt,nt,nt,nt,
C=CCn1c(CNC(=O)c2ccco2)nnc1SCC(=O)c1ccccc1,i,i,i,80,i,i,i,i,
CCOc1cc(S(=O)(=O)N2CCN=C2Cc2ccccc2)ccc1F,i,i,nt,44,nt,nt,nt,nt,GRK2 confirm 2=i;FAM quench CP2=i
COC(=O)c1ccc(Cn2ccc3ccc(-c4ccc5ccn(Cc6ccc(OC)cc6)c5c4)cc32)cc1,i,i,nt,nt,nt,nt,nt,nt,
COc1ccc(CN2C[C@]3(C=C4CCCCC4n4c(=O)n(-c5ccccc5)c(=O)n43)N=C2NC(=O)c2ccccc2)c(OC)c1 (some centres undefined),i,i,nt,nt,nt,nt,nt,nt,
CC(=O)c1c(C)[nH]c(C(=O)NC2CCCCC2)c1C,i,i,i,i,i,i,nt,nt,
O=C(O)c1cccc(-n2cccc2/C=N/O)c1,i,i,i,54.0,i,i,i,i,GRK2 confirm 2=i;FAM quench CP2=i
O=C(C1CCC1)N1CCc2cc(S(=O)(=O)N3CCCC3)ccc21,i,i,nt,nt,nt,nt,nt,nt,
COC(=O)C[C@@H]1CC[C@H]2[C@@H](COc3ccc(NC(=O)NC(C)C)cc3C(=O)N2C)O1,i,i,nt,nt,nt,nt,nt,nt,
CC(C)C[C@H](NC(=O)c1ccccn1)C(=O)N1CCC[C@H]1C(=O)NCc1ccccc1,i,i,nt,nt,nt,nt,nt,nt,
O=C(c1ccccc1C(=O)N1CCN(c2ccccc2F)CC1)N1CCN(c2ccccc2F)CC1,i,i,i,77,i,i,i,i,
Cn1cnc2c1c(=O)n(Cc1ccccc1)c(=O)n2C,i,i,i,i,i,i,nt,nt,
COc1ccc2cc(C#N)c(SCC(=O)N3CC(=O)Nc4ccccc43)nc2c1,nt,nt,nt,i,nt,i,nt,nt,
O=C(O)c1ccc(-n2c(-c3cc(-c4ccco4)[nH]n3)n[nH]c2=S)cc1,i,i,i,80.0,i,i,i,i,
